To fix the notation:
B1: tRNA (parent)
chain: GUUCCGUUGGCGUAAUGGUAACGCGUCUCCCUCCUAAGGAGAAGACUGCGGGUUCGAGUCCCGUACGGAACG

This sample holds only a part of the variants without activity.

Variants of B1 are the subject of the data set. Nature of the data set: yeast fitness relative to wild type (ratio to wild type); higher = fitter; tRNA-Arg(CCU), competitive growth, 37 C, YPD. The procedure, abridged: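 The tRNA-Arg(CCU) gene variants were made by chemical synthesis with a 3% per-site mutation rate at 69 sites and inserted at the native genomic locus of Saccharomyces cerevisiae. After pooling, the strains were competed in YPD at 37°C for 24 hours in six parallel replicates. Gene amplicons from the start population and each end population were read by 100-nucleotide paired-end sequencing, and Darwinian fitness relative to wild type was taken from genotype frequency changes. Genotypes needed ≥ 100 starting reads, and estimates < 0.5 were set to 0.5.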
On to GUUCCGUUGGCGUAAUGGUAACGCGUCUCCCAACUAAGGAGAAGAGUGCGGGUUCGAGUCCCGUACGGAACG, for which the yeast fitness was no more than 0.5.
For the variant GUUCCGUUGGCGUAAUGGUAAUGCGUCUCCGUCCUUAGGAGAAGACUGCGGGUUCGAGUCCCGUACGGAACG, the yeast fitness is no more than 0.5.
Consider GUUCCGUUGGCGUAAUGGUGACGCGUAUCCCUCCUAAGGAGAAGAGUGCGGGAUCGAGUGCCGUACCGAACG, for which the yeast fitness is no more than 0.5.
Turning to GUUCCGUUGGCGGAAUGGUAACGCGUCUCCCUCCUAAGGAGAAGACAGCGGGUUCGAGUCCCGUACGGAACG, the yeast fitness is 0.976.
Consider GUUCCCGUGGCGUAAGGGUAACGCGUCUCCCUCCUAAGGAGAGGACUGCGGGUUCGAGUCCCGUACGGAACG, for which the yeast fitness is 0.707.
Turning to GUUCCGUUGGCGUAAUGGUAACGCCUCUCCUACCUAAGGAGAAGAUUGCGGGUUCGAGUCCCGUACGGAACG, the yeast fitness was no more than 0.5.
In the case of GUUCCGUUGGCGUAAUGGUAAACCGUCUCUCUCCUAAGGAGAAGACUGCGGGUUCGAGUCCCGUAGGGAACG, the yeast fitness is no more than 0.5.
Take GUUCCGUUGGCGUAAUGGUAACGCGUCUCCCUACUAAGGAGAAGAAUGCGGGUUCGAGUCCCGUACAGAACG: the yeast fitness was no more than 0.5.
As to GUUCCGUUGGCGUAAUGGUAACGCGUCUCCCUCCUAAGGAGAAGACUGUGGGUUCGAGUCCCGUACGCAACG, the yeast fitness was found to be 0.801.
With GUUCCGUUGGCGUAAUGGUAAUGCAUCUCCCUCCUAAGGAGAAGACUCCGGGUUCGGGUCCCGUACGGAACG, the yeast fitness is no more than 0.5.
With GUUCCGUUGGCGUAAUGGUACCGCGUCUCCCUCCUAAGGAGAAGAGUGCGGGUUUGAGUCCCGUACGGAACG, the yeast fitness stood at 0.523.
Consider GUUCCGUUGGGGUAAUGGUAACGCGUCUCCCUCCUAAGGAGAAGACUGCGGGUUCGAGUCUCGUACGGAACG, for which the yeast fitness stood at 0.656.
Take GUUCCGUUGGCGUAACGGUAACGCGUCUCCCUCCUAAGGAGAAGACUGGGGGUUGGAGUACAGUACGAUACG: the yeast fitness is no more than 0.5.
For GUGCCGUUGGCGCUAUGGUAACGCGUCUACCUCCUAAGGAGAAGACUGCGGGUUUGAGUCCCGUACGGAACG, the yeast fitness came out at 0.611.
For GUUCCGUUGGCGUAAUGGUAACGCGGCUCCCUCCUACGGAGGACGCUGUGGGUUCGAGUCCCGUUCGGAACG, the yeast fitness was no more than 0.5.
In the case of GGUCCAUUGGCGUAAUGGUAACGCGUCUCCCUCCUAAGGAGAAAACUGCGGGUUCGAGUCCCGUACCGAACG, the yeast fitness is 0.531.
Turning to GGUCCGUUGGCGAAAAGGUAACGCGUCUGCCUCCUAAGGAGAAGACUGCGGGUUCGAGUCCCGUACGGAACG, the yeast fitness is no more than 0.5.
Under GUUCCGUUCGCGUAAUGGUAACGCGUCUUCCUCCUUAGGAGAAGACUGCGGGUUCGAGUCCCGUACAGAACG stands 0.501; under GUUCAGUUGGCGUAAUGGUCACGAGUCUCCCUCCUAAGGAGAAGACUGCGGGUUCGAGUCCCGUACGGAACG, 0.575.
Take GUUCCCUUGGCGUUAUGGUAACGCGUCUCCCUCCUGAGGGGAAGAAUGCGGGUUCGAGUCCUGUACGGAACG: the yeast fitness was no more than 0.5.
GUUCCGUUGGCGUAACGGCAACGCGUCUCCCUCCCAAGGAGAAGACUGCGGGUUCGAGUCCCGUACGGAACG: the yeast fitness is no more than 0.5.
To GUUCCGUUGGCGUAAUGGUAACGCGUCUCCCUCCUGACGAGAAGACUGCGGCUUCGUGUCCCGUACGGUGCG belongs no more than 0.5; to GUUCCGUUGGAGGAAUGGUAACGCGUCUCCCUCCUAAGGAGAAGACUGCGGGUUAGAGUCCCGUACGGAACG, 0.659; to GUUCCGAUGACGUAUUGGUAACGCGUCUCCCUCCUAAGGAGAAGAAUGCGGGUUCGAGUCCCGUACGGAACG, no more than 0.5.
Take GUUCCGUUGGCGUAAUGGUACCGAGUCUCCAUCCUAAGGAGAAGACAGCGGGUUCGAGUCCCGUACGGAACG: the yeast fitness was no more than 0.5.
Regarding GUCCCGUUGGCGUAAUGGUAACGCGUCUCCCUCCUAAGGAGAAGAGUGCGGGUUCGAGUCCCGUACGGUACG, the yeast fitness came out at 0.807.
Turning to GUUACGUUGGCGUAAUGGUAACGCGUCUCCCUCCUAUGGAGAAGACUGCGAGUUCGAGUCCCGUACGGAACG, the yeast fitness is no more than 0.5.
Under GUUCCGUUGGCGUAAUGGUAACGCGUCUCCCUCCUAAGGAAAAGACUGCGAGUUCGAGUCCCGUACGGAACG stands 0.664; under GUUCCGGUGGCGUAAUGGUAACGCGUCUCCCUCCUAAGGAGAAGACUGCGGGUUCGAGUCCCAUGCGGAACG, 0.828; under GUUCCGUUGGCGUAAUGGUAACGCGUCUCCCUCCUACGGAGAAGACUGCGGGUUCGAAUCCCGUACGGAACG, 0.844.
As for GUUCCGUUGCCCUAAUGGUAACGCGUCUCCCUCCUAAGGAGAAGACUGUGGGUUCCAGUCCCGUACGGAACG, the yeast fitness is no more than 0.5.
Take GUUCCUUUGGAGAAAUGGUAACGCGUCUCCCUCCUAAGGAGAAGACUGCGGAUUCGAGUCUCGUACGGCACG: the yeast fitness was 0.527.
As for GCUCCGUUGGCGUAAUGGUAACGCGCCUCCCUCCUAAGGAGAAGACUACGGGUUCGAGUCCCGUACGGAACG, the yeast fitness came to 0.663.
As for GUUCCGUUAGCGUAAUGGUAACGGGUCUCCCUCGUAAGGAGACGACUGCGGGUUCGAGUCCCGUACGGAACG, the yeast fitness is no more than 0.5.
GUUCCGUUGGCGUAAUGGUAACGCGUCUCGCUCGUAGGGAGAAGGCUGCGGGUUCGAGUCCCGUACGGAACG: the yeast fitness is no more than 0.5.
In the case of GUUCCGCUGGCGUAAUGGUAACGCGUCUCCCUCCUAAGGAGAAGACUGCGGGUUCGAGUCGCGUACGGAACG, the yeast fitness is 0.634.
For GUUCCAUUGGCGUAAUGGUAACGCGUUUACCUCCUAAGGAGAAGACUGCGGGUUCGACUCCCGUACGGAACG, the yeast fitness is no more than 0.5.
For GUUCCGUUGGCGUAAUGGUAACACGUCUCGCUCCUAAGGAGAAGACUGCGGGUUCGAGUCCCGUUCGGAACG, the yeast fitness was no more than 0.5.
GUUCCGGUGGCGUAAUGGUAACGCGUCUCCCUCCUAAGGAGAAGACUGCGGGUUCGAGUACCGUACGGACCG: the yeast fitness is 0.551.
GUUCCGUUGGCGUAAUGGUAACGCGUCUCCCUCCUAAGGAGAAGACCGCGGAUUCGAGUCCCAUACGGAACG: the yeast fitness was no more than 0.5.
As to GUCCCGUUGGCGUAAUGGUAACGCGUCUCCCUCCUAAGGAGAUGGCUGCGGGUUCGAGUCCCGUACGGCACG, the yeast fitness was no more than 0.5.
Under GUUCGGUUGGCGUAAUGGUAACGCGUUUCCCUCCUAAGGAGAAGAUUGCGGGUCCGAGUCCCGUACGGAACG stands no more than 0.5; under GUUCCGUUGGCGUAAUGGUAACGCGUCUACCUCCUAAGGAGAAGACUGCGGGUUGGAGUCCCGUGCGGAACG, 0.57; under GUUCCGUUGGCGUAACGGUAACGCGUCUCCCUCCUAAGGUGAAGACAGCGGGUUCGAGUCCCGUACGGAACG, 0.532.
On to GUUCCGUUGGAGUAAUGGAAACGCGUCUACCACCUAAGGAGAAGACUGCGGGUCGGAGUGCCGUACGGAACG, for which the yeast fitness was no more than 0.5.
As to GUUCCGUUGGCGUCAUGGUAACGUGUCUCCCUCCCAAGGAGAAGACUGCGGGUUCGAGUCCCGUACGGAACG, the yeast fitness is no more than 0.5.
With GUUCCGUUGGCGUAAUGGUAACGCGUCUCCCUCCUAAGGAGCAGACUGCGGGUUUGAGUCCCGUAUGGAACG, the yeast fitness was 0.504.
With GUUCCGUUGGCGUAAUGGUAACGCGUCUCCCUCGGAAGAAGAAGACUGCGGGUUCGAGUCCCGUACGGAACG, the yeast fitness stood at 0.593.
For the variant GUUCCGUUGGCGUAAUGGUACCGCGUCUCCCUCCUAAGGAGAAGACUGCGGGUUCGAGUCCUGUCCGGAACG, the yeast fitness turned out to be 0.654.
On to GUUCCGUUAGCGUAAUGGUAAUGCGUCCCCCUCCUAAGGAGAAAACUGCGCGUUCGACUCCCGUACGGAACG, for which the yeast fitness is no more than 0.5.
For the variant GUUCCGUUGGCAUAAUGGUAACGCGUCUACCUCCUAAGGAGUAGACUGCGGGUUCGAGUCCCGUACGGAACG, the yeast fitness was found to be 0.616.
To GUUCCGUUGGCGUAAUGGUAACGCGUCUCCCUCCUAAGGAGAAGACUGCGGGUUCGACUCCGGUACGGAUCG belongs 0.616.
In the case of GUUCCGUUGGUGUAAUGGUAACGCGUCUGCUUCCUAAGGAGAAGACUGCGGGUUCGAGUCCCGUACGGAACG, the yeast fitness was determined as 0.531.
For GUUCCGUUGGCGUAAUGGUCACGCGUCUCCCUCCUAAGGAGAGGACUGCGGGUUCGAGUCCCGUACGGAACG, the yeast fitness came out at 1.01.
Consider GUUCCGUAGGCGUAAUGGUAACGCGUCUCCCCCCUAAGGAGAACACUGCGGGUUCGAGUCCUGUACGGAACG, for which the yeast fitness was no more than 0.5.
On to GUUCCGUUGGCGUAAUGGUAACGCGUCUCCGUCCAAAGGAGAAGACUGCGGGUUCGAGUCCCGUACGGAACG, for which the yeast fitness turned out to be 0.659.
With GUUCCGUUGGCGUAAUGGUAACGCCUCUCCCUCCUGAGGAGAAGACUGCGGGUUCGAGUCCCGUACGGAACG, the yeast fitness was 0.864.
Consider GUUCCGUUGGCGUUAUGGUAACGCGUUUCCCUCCUAAGGAGAAGACUGCGGGUUGGAGUCCCGUACGCAACG, for which the yeast fitness was no more than 0.5.
Take GUUCCGUUGGCCUAAUGGUAACGCGUCUCCCUCCUAAGAAGAAGACUGCGGGUUCGAGUCCCGUACGGAGCG: the yeast fitness amounted to 0.537.
To GUUCCGUUCGCGUAAUGGUAACGCGUCUCCCUCGUAAGGAGAAGACUGCGGGUUCGAGUCCCGUACGGAGCG belongs no more than 0.5; to GUUACGUUGGUGUAAUGGUAACGCGUCUCCCUCCUAAGGGGAAGACUGCGGGUUCGAGUCCCGUACGGAACG, no more than 0.5.
On to GUUCCGUUGGCGUAAUGGUAACGCGACUCCCUCCUAAGGAGAAGAUUGCGGGUUCGAGUCCCGUCCGGAACG, for which the yeast fitness was 0.631.
Under GGUUCGUUGGCGUAAUGGUAACGCGUCUCCCUCCUAAGGAGAAGACUGCGGGUUUGAGUCCCGUACGGAACG stands 0.679; under GUUCCGUUGGCGUACUAGUAACGCGUCUCCCUCCUAAGGAGAAGACUGCGGGUUGGAGUCCCGUACGGAACG, no more than 0.5.
Consider GUUCCGUUGGCGUAAUGGUAACGCAUCUCCCUCCUAAGGCGAAGACUGCGGGUUCGAGUCCCGUACGGAUCG, for which the yeast fitness amounted to 0.625.
For the variant GUUCCGUUGGCGUAAUGGUAACGCGUCCCCCUCAUAAGGAGAAGACUGGGCGUUCGAGUCCCGUACGGAACG, the yeast fitness was no more than 0.5.
Turning to GUUCCGUUGGCGUCAUGGUAACGCGUCUUCCUCCUAAGGAGAAGAAUGCGGGUUCGAGUCCCGUACGGAACG, the yeast fitness is no more than 0.5.
To GUUCCGUUAGCGUAAUGGUAACGCGUCUCCCUCCUAAGGAGAAGACUGCGGGUUCGAGUCCCAUACGGAACG belongs 1.06; to GUUCCGUUGGCGUAAUGGUAGCGCGUCUCCCUUCUAAGGAGAAGACUGCGGGUUCGAGACCCGUACGGAACG, no more than 0.5; to GGUCCGUUGGCGUAAUGGUAACGCGUCUCCCUUCUAAGGAGAAGACUGCGGAUUCGAGUCCCGUACGGAACG, no more than 0.5.
Under GUUCCGUUGGCGUAAUGGUAAAGCAUCUCCGUCCUAAGGAGAAGACUCCGGGUUCGAGUCCCGUACGGAACG stands no more than 0.5; under GUUCCGUUGGGGGAAUGGUAACGCGUCUCCCUCCUAAGGAGAAGACUGCGGGUUCGAGUCCCGUCCGGAACG, no more than 0.5; under GUUCCGUUGGCGUAAUGGUAACGAGUCUGCCUCCGCAGGAGAAGACUGCGGGUUCGAGUCCCGUACGGAACG, no more than 0.5.
To GUUCCGCUGGCGUAAUGGUAACGCGUCUCCCUCCUAAGGAGAAAAUUGCGGGUUCGAGUCCCGUACGGCACG belongs 0.698.
GGUCCGUUGGCGUAAUGGUAACGCGUCUCCCUCCUAAAGAGAAGACUGCGGCUUCGAGUCACGUACGGAACG: the yeast fitness is 0.555.

For the origin of these results see the RNAGym collection of RNA variant scans (doi:10.1126/science.aae0568).
